In article PMC11718171 (Biophysics and Physicobiology, 2024):
Ends that are not written are not given here.

Tests used:
SNAP-CD86 = assay: Orthogonality of labeling, SNAP-CD86-expressing cells; format: cell-based, human; details: 10 nM each, simultaneous labeling, HEK293
Method in brief: (§1)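 HEK293A cells in DMEM with 5% FBS, seeded on coverslips and same-day transfected (Lipofectamine 3000, 1 µg total plasmid made up with pCAGGS) with LgBiT-, SNAP- or HaloTag-fused CD86 (1-277). Co-labeled with SF650-FiBiT, SNAP-cell TMR-star and Halo-JF549 in phenol red-free complete DMEM, 15 min, 37°C. Washed thrice, imaged in 0.01% BSA-HBSS. Bright spots counted against coverslip background.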

Lg-CD86 = assay: Orthogonality of labeling, Lg-CD86-expressing cells; format: cell-based, human; details: 10 nM each, simultaneous labeling, HEK293
Method in brief: as §1

LgBiT = details: in vitro, grating-coupled interferometry; ref [27]; cited from earlier work
[1] = Non-specific binding on coverslips; details: 10 nM, washed three times with complete phenol red-free DMEM, then BSA-HBSS
Method in brief: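 No cells: fluorescent HiBiT or FiBiT peptide diluted in phenol red-free DMEM with 5% FBS, penicillin, streptomycin and glutamine. Added to a dish containing a glass coverslip and held 15 min at 37°C. Washed three times, mounted in a chamber in HBSS with 0.01% BSA, then imaged at single-molecule level for adsorbed bright spots.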

Molecule: CN(C)c1ccc2c(-c3cc(C(=O)NCc4ccc(COc5nc(N)nc6nc[nH]c56)cc4)ccc3C(=O)[O-])c3ccc(=[N+](C)C)cc-3oc2c1 [SNAP-TMR]
- labeling of SNAP-CD86-expressing cells (SNAP-CD86): labeled by SNAP-TMR ligand
- staining of Lg-CD86-expressing cells (Lg-CD86): not by SNAP-TMR nor Halo-JF549

Molecule: HiBiT: HiBiT peptide (~1.3 kDa), NanoLuc fragment (VSGWRLFKKIS; also: TMR label, site not given here)
- on-time of LgBiT-HiBiT interaction (LgBiT): ~ 12 min

Molecule: TMR-DYKDDDDKGDGSVSGWRLFKKIS [TMR-FiBiT]
- non-specific binding to coverslips [1]: greatly reduced the non-specific binding
